The values that follow come from ChEMBL document CHEMBL1149906, “Perennisosides I-VII, acylated triterpene saponins with antihyperlipidemic activities from the flowers of Bellis perennis” (2008).

Assay type in all cases: functional
Assay [1] relates to Mus musculus. Description: Inhibition of serum triglyceride elevation in olive oil-treated ddY mouse at 125 mg/kg, po after 2 hrs.
Assay [2] has as its system Mus musculus. Description: Inhibition of serum triglyceride elevation in olive oil-treated ddY mouse at 125 mg/kg, po after 4 hrs.
Assay [3] has as its system Mus musculus. Put plainly: Inhibition of serum triglyceride elevation in olive oil-treated ddY mouse at 125 mg/kg, po after 6 hrs.
Assay [4] has as its system Mus musculus. Put plainly: Inhibition of serum triglyceride elevation in olive oil-treated ddY mouse at 250 mg/kg, po after 2 hrs.
Assay [5] concerns Mus musculus. Description: Inhibition of serum triglyceride elevation in olive oil-treated ddY mouse at 250 mg/kg, po after 4 hrs.
Assay [6] deals with Mus musculus. Description: Inhibition of serum triglyceride elevation in olive oil-treated ddY mouse at 250 mg/kg, po after 6 hrs.
The subject of assay [7] is Mus musculus. Description: Inhibition of serum triglyceride elevation in olive oil-treated ddY mouse at 500 mg/kg, po after 2 hrs.
For assay [8], the system named is Mus musculus. Description: Inhibition of serum triglyceride elevation in olive oil-treated ddY mouse at 500 mg/kg, po after 4 hrs.
In assay [9] the test system is Mus musculus. Description: Inhibition of serum triglyceride elevation in olive oil-treated ddY mouse at 500 mg/kg, po after 6 hrs.
The subject of assay [10] is Mus musculus. Put plainly: Inhibition of serum triglyceride elevation in olive oil-treated ddY mouse at 25 mg/kg, po after 2 hrs. The procedure, abridged: (§1)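 Male ddY mice (25–30 g) fasted 24–26 h with free access to water, kept conscious. Test sample given orally, then olive oil 5 mL/kg po 30 min later. Blood drawn from the infraorbital venous plexus 2, 4 and 6 h after the olive oil. Serum TG measured by an enzymatic kit; n = 6 per group; means ± SEM.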

Assay [11] concerns Mus musculus. Description: Inhibition of serum triglyceride elevation in olive oil-treated ddY mouse at 25 mg/kg, po after 4 hrs. The procedure, abridged: as §1
Assay [12] has as its system Mus musculus. Put plainly: Inhibition of serum triglyceride elevation in olive oil-treated ddY mouse at 25 mg/kg, po after 6 hrs. The procedure, abridged:
as §1

Assay [13] relates to Mus musculus. Put plainly: Inhibition of serum triglyceride elevation in olive oil-treated ddY mouse at 6.25 mg/kg, po after 2 hrs.
The test system of assay [14] is Mus musculus. Description: Inhibition of serum triglyceride elevation in olive oil-treated ddY mouse at 6.25 mg/kg, po after 4 hrs.
The test system of assay [15] is Mus musculus. Put plainly: Inhibition of serum triglyceride elevation in olive oil-treated ddY mouse at 6.25 mg/kg, po after 6 hrs.
Assay [16] concerns Mus musculus. Put plainly: Inhibition of serum triglyceride elevation in olive oil-treated ddY mouse at 12.5 mg/kg, po after 2 hrs.
Assay [17] concerns Mus musculus. Description: Inhibition of serum triglyceride elevation in olive oil-treated ddY mouse at 12.5 mg/kg, po after 4 hrs.
Assay [18] has as its system Mus musculus. Put plainly: Inhibition of serum triglyceride elevation in olive oil-treated ddY mouse at 12.5 mg/kg, po after 6 hrs.
Assay [19] relates to Mus musculus. Description: Inhibition of serum triglyceride elevation in olive oil-treated ddY mouse at 50 mg/kg, po after 2 hrs. The gist of the method:
as §1

The subject of assay [20] is Mus musculus. Put plainly: Inhibition of serum triglyceride elevation in olive oil-treated ddY mouse at 50 mg/kg, po after 4 hrs. The procedure, abridged: as §1
The test system of assay [21] is Mus musculus. Description: Inhibition of serum triglyceride elevation in olive oil-treated ddY mouse at 50 mg/kg, po after 6 hrs. The procedure, abridged:
as §1

For assay [22], the system named is Mus musculus. Description: Inhibition of serum triglyceride elevation in olive oil-treated ddY mouse at 100 mg/kg, po after 2 hrs. The gist of the method:
as §1

Assay [23] deals with Mus musculus. Put plainly: Inhibition of serum triglyceride elevation in olive oil-treated ddY mouse at 100 mg/kg, po after 4 hrs. The procedure, abridged:
as §1

Assay [24] concerns Mus musculus. Put plainly: Inhibition of serum triglyceride elevation in olive oil-treated ddY mouse at 100 mg/kg, po after 6 hrs. The gist of the method:
as §1

Turning to `CCOC(=O)C(C)(C)Oc1ccc(Cl)cc1` [CLOFIBRATE], the Activity came out at 377.5 mg/dL in assay [1]; 295 mg/dL in assay [2]; 333.4 mg/dL in [3]; 441.2 mg/dL in [4]; 340.5 mg/dL in assay [5]; 443.3 mg/dL in assay [6]. The Activity was determined as 318.2 mg/dL in assay [7], 239.7 mg/dL in assay [8] and 373.5 mg/dL in assay [9].
In the case of `CCCCCCCCCCC[C@@H](C[C@@H]1OC(=O)[C@H]1CCCCCC)OC(=O)[C@H](CC(C)C)NC=O` [ORLISTAT], the Activity was found to be 158.9 mg/dL in assay [10]; 132.2 mg/dL in assay [11]; 140.1 mg/dL in assay [12]; 266.4 mg/dL in assay [13]; 179.3 mg/dL in [14]; 155.6 mg/dL in assay [15]. The Activity is 187.9 mg/dL in [16], 176 mg/dL in [17] and 189.7 mg/dL in assay [18].
`CC(=O)OC[C@H]1O[C@@H](OC(=O)[C@]23CCC(C)(C)C[C@H]2C2=CC[C@@H]4[C@@]5(C)C[C@H](O)[C@H](O)[C@@](C)(COC(C)=O)[C@@H]5CC[C@@]4(C)[C@]2(C)CC3)[C@H](O[C@@H]2O[C@@H](C)[C@H](O)[C@@H](O)[C@H]2O)[C@@H](O[C@@H]2O[C@H](CO)[C@H](O)[C@H](O)[C@H]2O)[C@@H]1O` [PERENNISOSIDE II]: the Activity in assay [10] was found to be 204.6 mg/dL; in assay [11], 147 mg/dL; in assay [12], 87 mg/dL; in [19] it was 232.5 mg/dL; in assay [20], 180.4 mg/dL; in assay [21] it was 104.6 mg/dL. Further, the Activity amounted to 179.4 mg/dL in [22], 155.6 mg/dL in assay [23] and 80.6 mg/dL in [24].
With `CC(=O)OC[C@H]1O[C@@H](OC(=O)[C@]23CCC(C)(C)C[C@H]2C2=CC[C@@H]4[C@@]5(C)C[C@H](O)[C@H](O)[C@@](C)(COC(C)=O)[C@@H]5CC[C@@]4(C)[C@]2(C)CC3)[C@H](O[C@@H]2O[C@@H](C)[C@H](O)[C@@H](O)[C@H]2O)[C@@H](O[C@@H]2O[C@H](CO)[C@@H](O)[C@H](O)[C@H]2O)[C@@H]1O` [PERENNISOSIDE I], the Activity in [10] is 337 mg/dL; in assay [11], 357.7 mg/dL; in assay [12], 222.7 mg/dL; in assay [19] it was 326.9 mg/dL; in [20], 355.8 mg/dL; in [21], 203.7 mg/dL. Further, the Activity came to 135.7 mg/dL in assay [22], 278.7 mg/dL in assay [23] and 208.2 mg/dL in assay [24].
